CXCR6 inh – blocks human CXCR6 beta-arrestin recruitment. O00574. CHO-K1 PathHunter CXCR6 beta-arrestin, luminescence. inhibition, % at 20 µM. actives 0.36% (n = 360,000); in the data active means inhibition above about 34%, passing the limit was not always enough;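 further: antagonist mode with CXCL16 agonist at 10 nM final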
Target sequence (O00574 whole entry, looked up): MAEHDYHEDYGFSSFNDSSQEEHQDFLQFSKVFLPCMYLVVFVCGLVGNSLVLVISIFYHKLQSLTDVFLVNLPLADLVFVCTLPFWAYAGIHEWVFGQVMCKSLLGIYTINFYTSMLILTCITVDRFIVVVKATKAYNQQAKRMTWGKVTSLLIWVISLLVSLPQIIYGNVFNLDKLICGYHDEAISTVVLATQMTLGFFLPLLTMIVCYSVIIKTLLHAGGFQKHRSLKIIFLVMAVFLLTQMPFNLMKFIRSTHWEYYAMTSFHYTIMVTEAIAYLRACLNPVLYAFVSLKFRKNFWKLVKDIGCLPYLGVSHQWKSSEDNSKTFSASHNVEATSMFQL
CCR6 antag – blocks CCL20-driven beta-arrestin recruitment at human CCR6; P51684; CHO-K1 CCR6 PathHunter beta-arrestin, luminescence, CCL20-stimulated; inhibition, % at 20 µM; actives 0.49% (n = 340,000);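 active means compounds whose inhibition of the agonist-driven luminescence signal at 20 µM reaches about 50%, limit read from the data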;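 further: cells stimulated with CCL20 at 14 nM final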
Target sequence (P51684 whole entry, looked up): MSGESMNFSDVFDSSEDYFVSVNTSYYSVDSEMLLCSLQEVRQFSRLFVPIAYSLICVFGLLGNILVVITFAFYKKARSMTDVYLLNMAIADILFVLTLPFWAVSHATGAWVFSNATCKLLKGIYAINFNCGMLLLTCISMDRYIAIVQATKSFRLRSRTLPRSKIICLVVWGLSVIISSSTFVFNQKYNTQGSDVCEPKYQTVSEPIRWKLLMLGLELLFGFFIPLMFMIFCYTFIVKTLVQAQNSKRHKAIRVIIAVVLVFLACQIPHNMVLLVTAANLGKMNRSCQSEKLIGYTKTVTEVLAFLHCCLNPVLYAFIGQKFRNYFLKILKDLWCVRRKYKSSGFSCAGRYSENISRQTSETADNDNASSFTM
m5-HT2A agonist – activates the mouse 5-HT2A serotonin receptor; P35363; CHO-K1 mHTR2A beta-arrestin complementation, luminescence; percent of 30 µM serotonin response; activation, % at 7.6 µM; actives 0.66% (n = 360,000); AID 624169;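 active means activation above a run cutoff, the mean activation of all tested compounds plus 3 SD, cut at about 14% in these data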
EBI2 antag – blocks human EBI2 receptor beta-arrestin signaling | inhibition, % at 5 µM | EBI2 beta-arrestin recruitment, luminescence, 7a,25-OHC stimulated | actives 0.81% (n = 360,000) | AID 651636; in the data active means inhibition above about 38%;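 further: enzyme fragment complementation signal reports receptor beta-arrestin coupling in cells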
APJ agonist – activates the human apelin receptor APJ; P35414; CHO-K1 APJ PathHunter beta-arrestin, luminescence; 0% DMSO wells, 100% apelin; activation, % at 20 µM; actives 0.11% (n = 330,000);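 active means activation more than six SD over the plate average, tested at 20 µM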
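Test system: CHO-K1 APJ beta-arrestin complementation cell line. Amount: cell density 1000 per well. Controls: DMSO negative, 10 nM Apelin-13 positive. Signal: luminescent beta-gal fragment complementation, chemiluminescent substrate. Read-out basis: agonist-driven arrestin binding to APJ. Timing: compound stimulation 90 min at 25 °C, detection 60 min.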
APJ antagonist – APJ receptor antagonism. actives 0.32% (n = 330,000). inhibition, % at 20 µM. P35414. CHO-K1 APJ beta-arrestin complementation, luminescence;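 active means inhibition above about 40% at 20 µM, limit read from the data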;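 further: cells challenged with 10 nM apelin-13 agonist together with compound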
EBI2 conf – EBI2 (human) antagonism, single concentration confirmation; shares compounds with EBI2 antag; EBI2 beta-arrestin luminescence, 7a,25-OHC antagonism; inhibition, % at 5 µM; actives 29% (n = 2,400);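 active means inhibition of at least 50%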
EBI2 agonist – EBI2 agonism counter-screen; activation, % at 5 µM; shares compounds with EBI2 antag; EBI2-expressing cells, agonist mode, luminescence, 60 min; 0% vehicle, 100% 7α,25-dihydroxycholesterol control; 2,400 tested, under 10 active;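 active means activation of at least 50%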
bGal counter – inhibits E. coli beta-galactosidase, counter-screen for EBI2 antagonists; AID 652176; inhibition, % at 5 µM; purified beta-galactosidase, luminescent Galacton Star, 15 min; shares compounds with EBI2 antag; actives 1% (n = 2,400);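 active means replicate-average signal at least 3 plate SD below neutral wells, shown as high inhibition, flagging enzyme-inhibiting false positives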;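 further: higher means stronger loss of beta-gal luminescence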
Large screens that a line does not name were inactive (follow-up assays come after a bar, where shown). Compounds with a hit are over-represented: about 2.2% of the library has one in this group of screens.

Cc1ccc(SCC(=O)N2CCN(S(=O)(=O)c3cccs3)CC2)cc1	EBI2 antag 76.0 | EBI2 conf inactive | EBI2 agonist inactive | bGal counter inactive
CCCNC(=O)C1CC(=O)N(c2ccc(OCC)cc2)C1 (stereo not given)	none
CCCNC(=O)C1(C)CCN(Cc2ccc(C)c3ccccc23)C1 (stereo not given)	none (no result: CCR6 antag, APJ agonist, APJ antagonist)
Cc1ccc2nc(C3CCCCC3)c(Cc3ccccc3)n2c1	none (no result: CCR6 antag, APJ agonist, APJ antagonist)
Cc1ccc(S(=O)(=O)N2CCN(C(=O)CSc3ccc(Cl)cc3)CC2)cc1	EBI2 antag 92.2 | EBI2 conf 68.3 | EBI2 agonist inactive | bGal counter inactive
CCCCn1nnnc1C(c1cccc2ccccc12)N1CCN(C/C=C/c2ccccc2)CC1 (stereo not given)	EBI2 antag 44.4 (no result: CCR6 antag, APJ agonist, APJ antagonist) | EBI2 conf inactive | EBI2 agonist inactive | bGal counter inactive
O=C1c2cccc3c([N+](=O)[O-])ccc(c23)C(=O)N1CCc1ccccn1	EBI2 antag 74.8 | EBI2 conf inactive | EBI2 agonist inactive | bGal counter inactive
COc1ccc2c(c1)c1ncn(CCN3CCCC3)c(=O)c1n2C	none
O=C(Nc1cccc(OC(F)(F)F)c1)c1ccc(-c2cccnc2)c2ccoc12	EBI2 antag 37.5 (no result: CCR6 antag, APJ agonist, APJ antagonist) | EBI2 conf inactive | EBI2 agonist inactive | bGal counter inactive
COc1ccc(C(=O)C2CCN(C(=S)NCC3CCCO3)CC2)cc1 (stereo not given)	EBI2 antag 61 | EBI2 conf inactive | EBI2 agonist inactive | bGal counter inactive
CCCCC(=NCCc1c(C)[nH]c2ccc(OC)cc12)C1=C(O)CC(c2ccccc2)CC1=O (stereo not given)	EBI2 antag 51.2 | EBI2 conf inactive | EBI2 agonist inactive | bGal counter inactive
CCOC(=O)C1CCN(C(=O)COc2ccc(Cl)cc2)CC1	EBI2 antag 75 | EBI2 conf 54 | EBI2 agonist inactive | bGal counter inactive
Cc1ccccc1CNC(=O)c1ccc2nc([C@@H]3O[C@H](CO)[C@H](O)[C@H](O)[C@H]3O)[nH]c2c1	none (no result: CCR6 antag, APJ agonist, APJ antagonist)
COc1ccc(NS(=O)(=O)c2cccc(C(=O)NCC(c3ccco3)N(C)C)c2)cc1 (stereo not given)	none
COc1cc(C(=O)NC(=S)N(CCC#N)Cc2cccnc2)cc(OC)c1OC	none
CCc1nc2c(OCc3ccc(Cl)cc3)cccn2c1N(C)C(=O)c1ccc2c(c1)OCO2	none (no result: CCR6 antag, APJ agonist, APJ antagonist)
COc1ccc(N2C(=O)c3ccccc3NC(=O)C2C(=O)NCC(C)C)cc1 (stereo not given)	none (no result: CXCR6 inh, CCR6 antag, APJ agonist, APJ antagonist)
O=C(c1cc2cc(F)ccc2[nH]1)N1CCN(C(=O)c2ccco2)CC1	EBI2 antag 67.3 | EBI2 conf inactive | EBI2 agonist inactive | bGal counter inactive
Cc1ccccc1-c1csc(C(O)c2ccc(F)c(F)c2)n1 (stereo not given)	none (no result: CCR6 antag, APJ agonist, APJ antagonist)
CCCc1nc2ccc(NC(=O)c3cccs3)cc2c(=O)n1Cc1ccc(Cl)cc1	EBI2 antag 42.8 | EBI2 conf inactive | EBI2 agonist inactive | bGal counter inactive
CCC1CCC(c2nnc(-c3ccc(Br)cc3)o2)CC1 (stereo not given)	EBI2 antag 50 | EBI2 conf inactive | EBI2 agonist inactive | bGal counter inactive
Cc1ccc(C2=CN(Cc3ccccc3)CCC2=O)cc1	EBI2 antag 44 | EBI2 conf inactive | EBI2 agonist inactive | bGal counter inactive
N#Cc1ccc(/C=N/NC(=S)Nc2ccc(S(=O)(=O)N3CCOCC3)cc2)cc1	EBI2 antag 53.6 | EBI2 conf inactive | EBI2 agonist inactive | bGal counter inactive
COc1cc(NC(=O)c2ccc(-c3cccnc3)c3ccoc23)cc(OC)c1OC	none (no result: CCR6 antag, APJ agonist, APJ antagonist)
COc1ccc(CCNC(=O)COC(=O)c2cccs2)cc1	none
CCCCn1nnnc1C(c1ccccc1)N1CCN(C/C=C/c2ccccc2)CC1 (stereo not given)	EBI2 antag 46.2 (no result: CCR6 antag, APJ agonist, APJ antagonist) | EBI2 conf inactive | EBI2 agonist inactive | bGal counter inactive
CC[C@H](CO)Oc1cc(NCc2cccc(N)c2)c2ncn(C(C)C)c2c1	none (no result: CCR6 antag, APJ agonist, APJ antagonist)
CN1CCC(N(C)S(=O)(=O)c2ccc(NC(=O)COc3ccc(Cl)cc3)cc2)CC1	EBI2 antag 54 | EBI2 conf inactive | EBI2 agonist inactive | bGal counter inactive
Cc1nnc(SCc2nnc(-c3cccs3)o2)n1Cc1ccccc1	none
COC(=O)C1CCN(C(=O)COc2ccc(Cl)cc2)CC1	EBI2 antag 62 | EBI2 conf 57 | EBI2 agonist inactive | bGal counter inactive
O=C(CSc1nnc(SCc2ccc(Cl)cc2)s1)N/N=C/c1ccc(Cl)cc1Cl	EBI2 antag 52.4 | EBI2 conf inactive | EBI2 agonist inactive | bGal counter inactive
CC(C)(C)NC(=O)COc1ccc(CNCCc2ccccc2)cc1	none
CC1(C(=O)Nc2ccc3c(c2)OCCO3)CN(S(C)(=O)=O)CC(=O)N1CCc1c[nH]c2ccccc12 (stereo not given)	none (no result: CXCR6 inh, CCR6 antag, APJ agonist, APJ antagonist)
O=C(/C=C/c1ccc(Br)cc1)N1CCN(Cc2ccccc2)CC1	EBI2 antag 96.0 | EBI2 conf 85.3 | EBI2 agonist inactive | bGal counter inactive
COc1ccc(-c2cc3nc4n(c(=O)c3s2)CCC4)cc1	none
CCOC(=O)C1=C[C@@H](C(C)C)N(S(=O)(=O)c2ccc(C)cc2)[C@H]1c1ccc(C(F)(F)F)cc1	none (no result: CCR6 antag, APJ agonist, APJ antagonist)
CC(C)c1cn(CC[C@@H]2CC[C@@H](NC(=O)C3CCCCC3)[C@@H](CO)O2)nn1	none (no result: CXCR6 inh, CCR6 antag, APJ agonist, APJ antagonist)
O=C(/C=C/c1ccc(Cl)cc1)NCc1cccs1	EBI2 antag 53 | EBI2 conf 53 | EBI2 agonist inactive | bGal counter inactive
COC(=O)CCCC1=CC2=C(c3ccccc3)C(=O)C(C)(OC(=O)C3CCCC3)C(=O)C2=CN1CCN1CCOCC1 (stereo not given)	none
CCCCNC(=O)C(NC(=O)c1ccc2c(c1)OCO2)C(=O)c1ccccc1 (stereo not given)	none (no result: CXCR6 inh, CCR6 antag, APJ agonist, APJ antagonist)
Cn1c(O)c(C2=c3ccccc3=NC2=O)[nH]c1=S	none (no result: CCR6 antag)
CCc1nc2c(OCc3ccc(OC(F)F)cc3)cccn2c1N(C)C(=O)c1ccc(OC)cc1	none (no result: CCR6 antag, APJ agonist, APJ antagonist)

Screens: PubChem BioAssay, several laboratories
